# Results collected from several papers.
# Protocols differ between the studies behind these lines.
# Target: Ephrin type-B receptor 3 (EPHB3, Homo sapiens, UniProt P54753)
# Sequence (P54753 34-998, as in one of the studies): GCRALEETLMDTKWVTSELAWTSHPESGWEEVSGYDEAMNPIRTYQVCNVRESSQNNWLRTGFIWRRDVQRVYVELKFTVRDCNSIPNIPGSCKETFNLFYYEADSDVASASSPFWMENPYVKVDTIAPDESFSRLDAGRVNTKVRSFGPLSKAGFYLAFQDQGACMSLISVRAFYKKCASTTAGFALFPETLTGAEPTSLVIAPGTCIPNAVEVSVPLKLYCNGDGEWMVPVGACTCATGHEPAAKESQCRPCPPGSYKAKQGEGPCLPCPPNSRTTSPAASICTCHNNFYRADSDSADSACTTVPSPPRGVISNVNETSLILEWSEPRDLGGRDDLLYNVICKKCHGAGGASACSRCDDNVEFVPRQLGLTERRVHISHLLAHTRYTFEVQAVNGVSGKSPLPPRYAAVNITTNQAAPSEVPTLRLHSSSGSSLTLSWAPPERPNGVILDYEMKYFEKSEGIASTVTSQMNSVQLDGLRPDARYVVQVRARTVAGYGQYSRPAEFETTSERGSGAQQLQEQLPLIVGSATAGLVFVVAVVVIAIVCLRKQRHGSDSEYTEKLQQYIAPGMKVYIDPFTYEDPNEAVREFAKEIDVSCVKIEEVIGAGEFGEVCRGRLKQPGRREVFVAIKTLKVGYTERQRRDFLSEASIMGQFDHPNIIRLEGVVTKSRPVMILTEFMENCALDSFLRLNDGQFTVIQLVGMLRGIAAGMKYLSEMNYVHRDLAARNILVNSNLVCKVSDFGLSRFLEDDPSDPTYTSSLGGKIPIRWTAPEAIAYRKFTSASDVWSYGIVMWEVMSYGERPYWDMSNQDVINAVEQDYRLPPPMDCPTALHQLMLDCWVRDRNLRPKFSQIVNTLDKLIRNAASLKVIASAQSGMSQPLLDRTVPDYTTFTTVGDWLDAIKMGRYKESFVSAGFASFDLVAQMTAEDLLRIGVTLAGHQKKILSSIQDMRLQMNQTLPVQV
SMILES,test,setting,endpoint,value
COc1cc2ncnc(Nc3ccc(Oc4ccccc4)c(C)c3C)c2cc1OC,"enzyme activity, inhibitor",1 µM,inhibition,2%
CCCS(=O)(=O)Nc1ccc(F)c(C(=O)c2c[nH]c3ncc(-c4ccc(Cl)cc4)cc23)c1F,"enzyme activity, inhibitor",1 µM,inhibition,< 10%
Cc1ccc(C(=O)NCc2ccsc2)cc1C#Cc1cn(C(C)C)c2ncnc(N)c12,"enzyme activity, inhibitor",1 µM,activity vs control,100%
CCN(CC)CCNC(=O)c1c(C)[nH]c(/C=C2\C(=O)Nc3ccc(F)cc32)c1C,"enzyme activity, inhibitor",0.3 µM,inhibition,-5%
CCCOc1ccc([C@@H]2[C@@H](C(=O)O)[C@H](c3ccc4c(c3)OCO4)CN2CC(=O)Nc2c(CC)cccc2CC)cc1,"cell-free assay, competition with immobilised ligand",1 µM,remaining binding,96%
COc1ccnn2ncc(-c3ccnc(N(C)C)n3)c12,binding,1 µM,remaining binding,100%
CC(C)CC(=O)N1CCc2nc(-c3ccc(Br)cc3)nc(N(C)Cc3ccccc3)c2C1,"cell-free assay, competition with immobilised ligand",0.1 µM,remaining binding,100%
Cn1cncc1C1=CN(c2ncnc3[nH]cnc23)CCS1,"enzyme activity, inhibitor, radiometric",2 µM,inhibition,20.2%
Nc1nc(Nc2ccccc2)sc1C(=O)c1c(F)cccc1F,"enzyme activity, inhibitor",10 µM,remaining activity,59%
Oc1cccc(-c2nc(N3CCOCC3)c3oc4ncccc4c3n2)c1,"enzyme activity, inhibitor",10 µM,remaining activity,127%
Cc1sc(C(=O)NC2COC2)cc1-n1cc(NC(=O)Nc2c(F)cccc2Cl)cn1,"enzyme activity, inhibitor",10 µM,remaining activity,97.2%
Cc1ccc(C(=O)Nc2ccc(CN3CCN(C)CC3)c(C(F)(F)F)c2)cc1C#Cc1cnc2cccnn12,cell-free assay,23.5 nM,remaining signal,100%
Cc1ccc(Nc2nccc(N(C)c3ccc4c(C)n(C)nc4c3)n2)cc1S(N)(=O)=O,cell-free assay,0.5 µM,remaining signal,71.7%
COc1cc(Nc2cnc(C#N)c(O[C@H](C)CN(C)C)n2)ncc1-c1cnn(C)c1,"enzyme activity, inhibitor, radiometric",1 µM,remaining activity,68%
Cc1cc(NC(=O)c2cccc(S(F)(F)(F)(F)F)c2)cc(-n2ccn3nc(-c4cccnc4)cc23)c1,"cell-free assay, competition with immobilised ligand",1 µM,remaining binding,100%
O=C1Nc2ccc(Cl)cc2C1=Cc1cc(Cl)c(O)c(Cl)c1,cell-free assay,0.5 µM,remaining signal,91%
Cc1nc(C2CCN(C(=O)c3ccc(OC(F)(F)F)cc3N)CC2)c2ncc(N3CCN(C)CC3)cc2n1,"cell-free assay, competition with immobilised ligand",1 µM,remaining binding,100%
O=C(Nc1cnn(-c2csc(C(=O)NC3COC3)c2)c1)Nc1ccccc1Cl,"enzyme activity, inhibitor",5 µM,remaining activity,95.6%
C#Cc1cccc(Nc2ncnc3cc(OCCOC)c(OCCOC)cc23)c1,cell-free assay,0.5 µM,remaining signal,58%
CNC(=O)c1cc(Oc2ccc(NC(=O)Nc3ccc(Cl)c(C(F)(F)F)c3)cc2)ccn1,"enzyme activity, inhibitor",10 µM,inhibition,38%
CC(C)(C)c1nc2c(s1)c1nc(N)ncc1c1ccc(NS(=O)(=O)c3c(F)cccc3F)c(F)c12,"enzyme activity, inhibitor, radiometric",1 µM,remaining activity,93%
CCCOc1ccc(OC)c(F)c1C(=O)c1ccc(C(=O)N[C@@H]2CNC[C@H]2NC(=O)c2ccc3[nH]ncc3c2)cc1,"enzyme activity, inhibitor",10 µM,remaining activity,102%
CN(C)C(=O)Cn1cc(-c2nc(C3(c4ccc(-c5cnc(N)nc5)cc4)CC3)no2)cn1,"cell-free assay, competition with immobilised ligand",1 µM,remaining binding,95%
Cn1c(=O)n(-c2ccc(C(C)(C)C#N)cc2)c2c3cc(-c4cnc5ccccc5c4)ccc3ncc21,"enzyme activity, inhibitor",10 µM,remaining activity,117%
CN1CCN(c2cnc3c(C4CCN(C(=O)c5ccc(OC(F)(F)F)cc5N)CC4)ncnc3c2)CC1,"cell-free assay, competition with immobilised ligand",1 µM,remaining binding,100%
CC(C)(O)[C@H]1CC[C@H](Nc2ccc3ncc(-c4cccc(C(F)(F)F)c4)n3n2)CC1,"enzyme activity, inhibitor",1 µM,remaining activity,87.9%
CS(=O)(=O)N1CCCC(NC(=O)[C@H](CCC2CCCCC2)NC(=O)c2ccc(CNc3ncnc4c3nnn4-c3ccccc3)cc2)C1 (stereo partly drawn),"cell-free assay, competition with immobilised ligand",0.1 µM,remaining binding,91%
COc1cc2ncnc(Nc3ccc(F)c(Cl)c3)c2cc1OCCCN1CCOCC1,cell-free assay,0.5 µM,remaining signal,57.5%
CCN(CC)c1ccc(C2=NNC(=O)CC2C)cc1[N+](=O)[O-] (stereo not drawn),"enzyme activity, inhibitor",10 µM,remaining activity,102%
COc1cccc(CNC(=O)c2nc3scc(COCc4ccc(C(=O)O)cc4)c3c(=O)[nH]2)c1,"cell-free assay, competition with immobilised ligand",1 µM,remaining binding,85.4%
